Data from ChEMBL document CHEMBL3259545, “Novel pyrrolobenzoxaboroles: design, synthesis, and biological evaluation against Trypanosoma brucei” (Eur J Med Chem, 2014).
≈ marks a conversion by molar mass, not a printed value.

Columns and labels:
L929 = assay: Cytotoxicity against mouse L929 cells assessed as cell viability after 72 hrs by alamar blue assay; format: cell-based; details: L929, 72 h
In short: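 L929 mouse fibroblasts grown in DMEM with 10% FBS and 1% penicillin/streptomycin, kept sub-confluent. Seeded from a 1 × 10⁴/mL suspension, attached overnight, then medium renewed and DMSO-diluted compounds added. Incubated 72 h at 37 °C, 5% CO₂. Resazurin added for another 3–4 h, fluorescence read at ex 544/em 590 nm.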

[1] = system: Trypanosoma brucei brucei; assay: Antitrypanosomal activity against Trypanosoma brucei brucei 427 after 72 hrs by alamar blue assay; format: functional, organism-based; details: Trypanosoma brucei, 427, 72 h
In short: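 Bloodstream T. b. brucei 427 kept in log phase in HMI-9 with 10% FBS, 10% Serum Plus and penicillin/streptomycin, subcultured every 2–3 days. Final density 1.0 × 10⁵/mL with 0.4% DMSO, exposed to serially diluted compounds for 72 h at 37 °C, 5% CO₂. Resazurin added for another 2–4 h, fluorescence read at ex 544/em 590 nm. IC50 from sigmoidal fits of triplicate points.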

[2] = system: Trypanosoma brucei brucei; assay: Trypanocidal activity against bloodstream stage of Trypanosoma brucei brucei infected in acute BALB/c mouse assessed as clearance of blood parasite on day 30 at 50 mg/kg, ip bid administered for 5 days initiated 24 hrs post infection; format: functional; details: route intraperitoneal
In short: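 Female BALB/c mice infected i.p. with 600 T. b. brucei 221 parasites. Starting 24 h after infection, compounds were given i.p. at 50 mg/kg twice daily for 5 days, in 5% ethanol/45% water/50% PEG400. Untreated mice served as controls. Parasitemia was checked by trypan-blue-stained tail-vein blood smears every other day for ten days, then weekly, with survival followed to day 30.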

[3] = system: Trypanosoma brucei brucei; assay: Trypanocidal activity against bloodstream stage of Trypanosoma brucei brucei infected in acute BALB/c mouse assessed as animal survival rate at 50 mg/kg, ip bid administered for 5 days initiated 24 hrs post infection; format: functional; details: route intraperitoneal
In short: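 Female BALB/c mice infected i.p. with 600 T. b. brucei 221 bloodstream parasites; from 24 h post-infection, dosed 50 mg/kg i.p. twice daily for 5 days in 5% ethanol/45% sterile deionized water/50% PEG400. Parasitaemia was checked on trypan-blue-stained tail-vein blood smears every other day for 10 days, then weekly; survival was followed to day 30.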

SMILES	IC50 (L929)	IC50 [1]	Activity [2]	survival at 50 mg/kg [3]
NCc1ccc(C(=O)c2ccn(-c3ccc4c(c3)B(O)OC4)c2)cc1	> 10 mg/L	0.18 mg/L (≈ 0.542 µM)		
O=C(CCCN1C(=O)c2ccccc2C1=O)c1ccn(-c2ccc3c(c2)B(O)OC3)c1	> 10 mg/L	0.72 mg/L (≈ 1.74 µM)		
O=C(O)c1cccn1-c1ccc2c(c1)B(O)OC2	> 10 mg/L	0.13 mg/L (≈ 0.535 µM)		
O=C(c1ccccc1)c1ccn(-c2ccc3c(c2)B(O)OC3)c1	> 10 mg/L	0.09 mg/L (≈ 0.297 µM)	100%	100%
OB1OCc2ccc(-n3cc(Sc4ccc(F)cc4)c4ccccc43)cc21	> 10 mg/L	> 5 mg/L		
Cc1cccc(C(=O)c2ccn(-c3ccc4c(c3)B(O)OC4)c2)c1	> 10 mg/L	0.09 mg/L (≈ 0.284 µM)		
COc1ccc(CNC(=O)c2cccn2-c2ccc3c(c2)B(O)OC3)cc1	> 10 mg/L	0.7 mg/L (≈ 1.93 µM)		
OB1OCc2ccc(-n3cccc3Sc3ccc(Cl)cc3)cc21	> 10 mg/L	1.16 mg/L (≈ 3.4 µM)		
CC(=O)c1cccn1-c1ccc2c(c1)B(O)OC2	> 10 mg/L	0.69 mg/L (≈ 2.86 µM)		
COc1ccc(S(=O)(=O)c2cn(-c3ccc4c(c3)B(O)OC4)c3ccccc23)cc1	> 10 mg/L	> 5 mg/L		
O=C(c1cccc(Cl)c1)c1ccn(-c2ccc3c(c2)B(O)OC3)c1	> 10 mg/L	0.35 mg/L (≈ 1.04 µM)		
O=C(c1ccn(-c2ccc3c(c2)B(O)OC3)c1)C1CCCCC1	> 10 mg/L	0.13 mg/L (≈ 0.42 µM)		
OB1OCc2ccc(-n3cc(Sc4ccc(O)cc4)c4ccccc43)cc21	> 10 mg/L	> 5 mg/L		
O=C(c1ccc(CO)cc1)c1ccn(-c2ccc3c(c2)B(O)OC3)c1	9.31 mg/L (≈ 27.9 µM)	0.04 mg/L (≈ 0.12 µM)		
COc1ccc([S+]([O-])c2cn(-c3ccc4c(c3)B(O)OC4)c3ccccc23)cc1 (centres undefined)	> 10 mg/L	1.56 mg/L (≈ 3.87 µM)		
O=C(c1ccccc1)c1cccn1-c1ccc2c(c1)B(O)OC2	> 10 mg/L	0.34 mg/L (≈ 1.12 µM)		

SMILES	IC50 (L929)	IC50 [1]	Activity [2]	survival at 50 mg/kg [3]
O=C(c1ccn(-c2ccc3c(c2)B(O)OC3)c1)c1cccc2ccccc12	5.59 mg/L (≈ 15.8 µM)	0.4 mg/L (≈ 1.13 µM)		
O=C(NCCc1ccccc1)c1cccn1-c1ccc2c(c1)B(O)OC2	> 10 mg/L	0.68 mg/L (≈ 1.96 µM)		
COc1ccc(Sc2cn(-c3ccc4c(c3)B(O)OC4)c3ccccc23)cc1	> 10 mg/L	> 5 mg/L		
OB1OCc2ccc(-n3cc(Sc4ccc5ccccc5c4)c4ccccc43)cc21	> 10 mg/L	> 5 mg/L		
COc1ccc(C(=O)c2ccn(-c3ccc4c(c3)B(O)OC4)c2)cc1	> 10 mg/L	0.11 mg/L (≈ 0.33 µM)		
O=C(c1ccccc1Cl)c1cccn1-c1ccc2c(c1)B(O)OC2	> 10 mg/L	0.7 mg/L (≈ 2.07 µM)		
Cc1ccc(C(=O)c2ccn(-c3ccc4c(c3)B(O)OC4)c2)cc1	> 10 mg/L	0.08 mg/L (≈ 0.252 µM)		
O=C(c1ccc(Cl)cc1)c1ccn(-c2ccc3c(c2)B(O)OC3)c1	> 10 mg/L	0.21 mg/L (≈ 0.622 µM)		
O=C(c1ccccc1)c1ccn(-c2ccccc2)c1	> 10 mg/L	> 5 mg/L		
OB1OCc2ccc(-n3cccc3Sc3ccc(Cl)c(Cl)c3)cc21	> 10 mg/L	> 5 mg/L		
O=C(c1ccn(-c2ccc3c(c2)B(O)OC3)c1)c1ccccc1Cl	> 10 mg/L	0.28 mg/L (≈ 0.829 µM)		
O=C(c1ccn(-c2ccc3c(c2)B(O)OC3)c1)c1cccs1	> 10 mg/L	0.08 mg/L (≈ 0.259 µM)		
Cc1ccccc1C(=O)c1ccn(-c2ccc3c(c2)B(O)OC3)c1	> 10 mg/L	0.56 mg/L (≈ 1.77 µM)		
O=C(NC1CCCCC1)c1cccn1-c1ccc2c(c1)B(O)OC2	> 10 mg/L	2.85 mg/L (≈ 8.79 µM)		
O=C(NCc1ccccc1)c1cccn1-c1ccc2c(c1)B(O)OC2	> 10 mg/L	0.8 mg/L (≈ 2.41 µM)		
